Measured values from different studies.
Lines come from different studies, so protocols differ.
Read-out: cell growth or viability

| Structure (SMILES) | cell line | technique | time | setting | endpoint | value |
| --- | --- | --- | --- | --- | --- | --- |
| CN1CCc2cc(Nc3ncc(C4CC4)c(NCCCNC(=O)C4CCC4)n3)ccc2C1 | K562 | MTT | 72 h | – | GI50 | > 1 µM |
| COc1cc2c3c(n(CCCNCCO)c(=O)c2cc1OC)-c1nc2c(cc1C3=O)OCO2 | K562 | MTS | 72 h | – | IC50 | 0.196 µM |
| C=C(F)C(=O)N1CCN(c2nc(OC[C@@H]3CCCN3C)nc3c2CCN(c2cccc4cccc(Cl)c24)C3)C[C@@H]1CC#N | HCT-15 | ATP luminescence | – | 3D culture | IC50 | > 1 µM |
| CN(C)C(=O)c1cncc(-c2cnc3[nH]cc(-c4ccccc4C(F)(F)F)c3c2)c1 | K562 | MTT | 72 h | – | GI50 | 0.453 µM |
| COc1cc2c3c(n(CCCn4ccnc4)c(=O)c2cc1OC)-c1nc2c(cc1C3=O)OCO2 | K562 | MTS | 72 h | – | IC50 | 0.58 µM |
| CC(C)C[C@@H]1NC(=O)[C@@H](N(C)C(=O)[C@H](CC2CCC2)NC(=O)[C@@H]2C[C@@H](F)CN2C(=O)C2(C(F)(F)F)CC(F)(F)C2)CCCCNC(=O)C2(CC2)NC(=O)[C@H](Cc2cc(Cl)ccc2Cl)N(C)C1=O | NCI-H446 | MTT | 5 days | – | GI50 | 0.065 µM |
| C=CC(=O)N1CCN(c2nc(=O)n(-c3c(C)ccnc3C(C)C)c3nc(-c4c(O)cccc4F)c(F)cc23)[C@@H](C)C1 | NCI-H1373 | ATP luminescence | – | – | IC50 | 0.0484 µM |
| C=CC[C@@H]1/C=C(\C)C[C@H](C)C[C@H](OC)[C@H]2O[C@@](O)(C(=O)C(=O)N3CCCC[C@H]3C(=O)O[C@H](/C(C)=C/[C@@H]3CC[C@@H](O)[C@H](OC)C3)[C@H](C)[C@@H](O)CC1=O)[C@H](C)C[C@@H]2OC | K562 | MTT | 72 h | – | GI50 | > 1 µM |
| O=C(O)c1cccnc1Nc1cccc(C(F)(F)F)c1 | HCT-15 | SRB | 48 h | – | GI50 | > 30 µM |
| CCCN1C(=O)[C@H](CC(C)C)NC(=O)[C@@H](N(C)C(=O)[C@H](CC2CCC2)NC(=O)[C@@H]2C[C@@H](F)CN2C(=O)[C@@](C)(O)C(F)(F)F)CCCCNC(=O)C2(CC2)NC(=O)[C@@H]1Cc1cc(Cl)ccc1Cl | NCI-H446 | MTT | 5 days | – | GI50 | 0.028 µM |
| O=C(NO)c1ccc(CNc2nc3cccc(-c4ccc5c(c4)OCO5)n3n2)cc1 | HOP-92 | SRB | – | – | GI50 | 0.7 µM |
| C=CC(=O)c1cccnc1Nc1cc(C(F)(F)F)ccc1OC | HCT-15 | SRB | 48 h | – | GI50 | 6.96 µM |
| C=CS(=O)(=O)Nc1ccc(OC)c(-c2c[nH]c3ncc(-c4cncc(C(=O)N(C)C)c4)cc23)c1 | K562 | MTT | 72 h | – | GI50 | > 1 µM |
| COc1cc2c3c(n(CCCNC(C)C)c(=O)c2cc1OC)-c1nc2c(cc1C3=O)OCO2 | K562 | MTS | 72 h | – | IC50 | 0.182 µM |
| CCN(c1cc(-c2ccc(CN3CCOCC3)cc2)cc(C(=O)NCc2c(C)cc(C)[nH]c2=O)c1C)C1CCOCC1 | HT-1376 | ATP luminescence | 18 days | – | GI50 | 0.385 µM |
| O=C(C=Cc1ccccc1)Nc1cc(-c2ccnc(N3CCC(O)CC3)c2)ccn1 | MCF-10A | MTT | 72 h | – | IC50 | 3.33 µM |
| C=CC(=O)NC1CCN(c2ncc3ncnc(Nc4ccc(Oc5ccc6c(c5)ncn6C)c(C)c4)c3n2)CC1 | COR-L88 | – | – | – | EC50 | 0.313 µM |
